The data set deals with MS2 coat protein. In words: apparent Kd, MS2 coat protein; higher = weaker binding; RNA-MaP array; FMN 200 µM where present. Put shortly:
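The apparent Kd is the median of filtered binding-curve fits, one per cluster, to green signal normalised to red-channel RNA signal and control-cluster median Fmax. The clusters were on Illumina sequencing chips, and stalled E. coli RNA polymerase had transcribed the designs on them. Titration used SNAP-549-labelled MS2 coat protein from 0.7 or 1.5 nM, doubling to 3 µM, without and then with constant ligand, in 100 mM Tris-HCl pH 7.5, 80 mM KCl, 4 mM MgCl2, BSA, DTT, yeast tRNA and Tween-20.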

Where [1] appears, read: designed as: OFF switch for flavin mononucleotide, no ligand.
The mark [2] stands for this setting: ligand present: flavin mononucleotide, designed as: OFF switch for flavin mononucleotide.
[3] abbreviates: designed as: ON switch for flavin mononucleotide, no ligand.
The mark [4] stands for this setting: ligand present: flavin mononucleotide, designed as: ON switch for flavin mononucleotide.

With “CAGUACUGAGGAUAUACAUGAGGAUCACCCAUGUGUUCCUUGUAGGAUAUGCGCAAAAGUAGAAGCCAGAAGGAGAUGUGCCUA”, the apparent Kd (in general, the concentration giving half-maximal binding under the conditions of the assay) under setting [1] was 6.95 nM and the “apparent Kd” value under setting [2] was found to be 7.31 nM.
As to “AUAGGAUUGCGAGGAUAUUAGCGCGGGCCUUCAGACUUACGAAAUGACAUGAGGAUCACCCAUGUUAAGAAGGCGCAUCAAAUG”, the “apparent Kd” value runs as follows: under setting [1], 6.58 nM; under setting [2], 58.3 nM.
In the case of “AGCUCGUACACAGGAUAUCCGUUGCUGCGCACUGGAGAAGGGUGACAUCCGCACAUGAGGAUCACCCAUGUACCGGGACAAUAU”, the “apparent Kd” value reads like this: under setting [3], 282 nM; under setting [4], 640 nM.
As for “CGGGUCUGAGGAUAUCCAUCUUCAUACAUGAGGAUCACCCAUGUUUACCUUUGGGUUUUUGGAGAAGGCAGUUUUC”, the “apparent Kd” value under setting [1] was found to be 43.5 nM and the “apparent Kd” value under setting [2] came out at 74.6 nM.
Take “CCUCAGUAAGGAUAUCAGCUUAUAAAGUUGGUAAUGAGAGCUGAGAAGGUACAUGAGGAUCACCCAUGUUAGUU”: the “apparent Kd” value under setting [1] came out at 21.4 nM and the “apparent Kd” value under setting [2] is 66.3 nM.
With “GCCGCAGGAACAGGAUAUGUGGGCAUAAAAUUAUACCAGGCCCACAUGAGGAUCACCCAUGUGACACAGAAGGGUUCCUAAAUA”, the “apparent Kd” value under setting [3] was 619 nM and the “apparent Kd” value under setting [4] came out at 29.8 nM.
Consider “CCGGCUGCUGUGAGGAUAUGCCUGUGGGUGCGUGGGUAGAAGGCACAUGAGGAUCACCCAUGUCCUGCGGCUCG”, for which the “apparent Kd” value under setting [1] amounted to 501 nM and the “apparent Kd” value under setting [2] came to 327 nM.
The like results for “UAAAAUAGUGUGAGGAUAUGCUGGUCCUUGGAUCAGCAGAAGGCACAUGAGGAUCACCCAUGUAGUUAAUUUUA” were, in that order, 40.5 nM and 218 nM.
For “GGGCUGUCAGGAUAUGGGUUUGGGCCCGAAAGGGCCCGGGCCCAGAAGGGACAUGAGGAUCACCCAUGUGGCCC”, the “apparent Kd” value was 32.1 nM under setting [1] and 33.8 nM under setting [2].
As to “AAAUUACAUGAGGAUCACCCAUGUUUAAAAAAUAUAGGAUAUGUAAAAAAAAAAAAAAAAACAGAAGGGUAAAAAA”, the “apparent Kd” value under setting [3] came out at 44.8 nM and the “apparent Kd” value under setting [4] worked out at 42 nM.
On to “ACUGUCGCGUGAGGAUAUGGUCUGCAGUGCUGACCAGAAGGCAUGUCGAUAGACAUGAGGAUCACCCAUGUGGUUAGGGCGGCA”, for which the “apparent Kd” value under setting [3] amounted to 933 nM and the “apparent Kd” value under setting [4] was determined as 467 nM.
Take “AUAAACGCAGGAUAUACAUGAGGAUCACCCAUGUCCGCGCUUGUUGCGGGCACCUGAUGUAGAAGGGCGGGCGC”: the “apparent Kd” value under setting [1] was 214 nM and the “apparent Kd” value under setting [2] is 184 nM.
Turning to “AAAAAGCGAGGAUAUACAUGAGGAUCACCCAUGUCAAACGGUAAGACCGCAGGAAAAAGUAGAAGGCGCAAAAA”, the “apparent Kd” value is, setting by setting: under setting [1], 61.5 nM; under setting [2], 98.5 nM.
“GGGUACAUCGGAGGAUAUCAUGUAAAUACAUGAGGAUCACCCAUGUCGAUGAAGACAUCGGAGAUUGAGAAGGCCGAUGUACCG”: the “apparent Kd” value reads like this: under setting [3], 1070 nM; under setting [4], 76.3 nM.
With “AGAUGACAAAGUCAUCUCUGACAGACAUGAGGAUCACCCAUGUAGGAUAUACUACUCAAAGAGUAGUAGAAGGACAUGUGUCUU”, the “apparent Kd” value runs as follows: under setting [1], 33 nM; under setting [2], 95.7 nM.
Consider “AAAACAUGAGGAUCACCCAUGUAAAGAUCGGUCGAUCAAGGUGAGGAUAUACAAUAAUUGAUGGAGUAGAAGGCACUGGGUUGA”, for which the “apparent Kd” value is, setting by setting: under setting [3], 227 nM; under setting [4], 127 nM.
On to “AAAAAGUGAGGAUAUACGCUGUGGAGUAGACACAACCAGACGUAGAAGGCACAUGAGGAUCACCCAUGUCCAAA”, for which the “apparent Kd” value is, setting by setting: under setting [1], 24.9 nM; under setting [2], 51.9 nM.
For the sequence “UGAGCGACCACAGGAUAUACUUGGUAAGACCGAGUAGAAGGGUGGAAGAGCGUGCAGUGACAUGAGGAUCACCCAUGUGGUUGU”, the “apparent Kd” value came to 215 nM under setting [3] and 77.5 nM under setting [4].
As for “AACAGUACAGGAUAUACAUGAGGAUCACCCAUGUGAGAUUUAAGUGGCGUACCACAAAGUAGAAGGGUACUGGA”, the “apparent Kd” value runs as follows: under setting [1], 38 nM; under setting [2], 187 nM.
Take “AUCUUGUAAGGAUAUCGUGCAAGUUUCAAAAGAGGCUUGUGCGAGAAGGUACAUGAGGAUCACCCAUGUAGGUU”: the “apparent Kd” value was found to be 26.2 nM under setting [1] and 71.2 nM under setting [2].
For the sequence “AUUGUUUAUGUAGGAUAUGCCUGGCGUGCCUUUGCAGAAGGACAUGAGGAUCACCCAUGUAUUGCGGUCUGCGUUCAGAUCGCA”, the “apparent Kd” value is 33.2 nM under setting [1] and 44.3 nM under setting [2].
Consider “UUUUAACAUGAGGAUCACCCAUGUGAGGAUAUCGAAAUUUAUAUUAAUAUUUAUAAUUCGAGAAGGCACAUUUU”, for which the “apparent Kd” value was found to be 170 nM under setting [1] and 148 nM under setting [2].
Take “GUUUUCGCAUGAGGAUAUGCUCGCAAUUCAAGAGCAGAAGGUAUGUCUAUAGACAUGAGGAUCACCCAUGUAUUUAUCAUUGAA”: the “apparent Kd” value under setting [3] stood at 218 nM and the “apparent Kd” value under setting [4] is 58.7 nM.
For the sequence “UUGGACGUCGUAGGAUAUGUAGGAGAUUCCUACAUGAGGAUCACCCAUGUUGACAUGGAAGAAGGACAGAAGGACGAUGUCCAU”, the “apparent Kd” value under setting [3] came out at 328 nM and the “apparent Kd” value under setting [4] was determined as 20.4 nM.
With “GCACUGGCAGGAUAUACAUGAGGAUCACCCAUGUGACCCUUGAUGUACUCGCGUACACGUAGAAGGGCCUGUGC”, the “apparent Kd” value amounted to 120 nM under setting [1] and 571 nM under setting [2].
In the case of “UUAAUUAACAAGAAGGCAUACAUGAGGAUCACCCAUGUUCUACAUGGAUAAUGAGGAUAUUGCUAAUACAUGAGGAUCACCCAU”, the “apparent Kd” value runs as follows: under setting [1], 53.6 nM; under setting [2], 50.8 nM.
As to “AUGUUAUAUGAAGGAUAUACUUAACAUGAGGAUCACCCAUGUGGUGUUGUGAGUGAGUGAGUUUAGUAGAAGGUCAAUUCUUUU”, the “apparent Kd” value is, setting by setting: under setting [1], 256 nM; under setting [2], 263 nM.
Take “AUCAGCUCGUCAGGAUAUACGUCACUGCGUCAGCAGUGUGGUAAGAUCACAUGAGGAUCACCCAUGUAGAAGGGACGAUCUGAU”: the “apparent Kd” value runs as follows: under setting [1], 12.8 nM; under setting [2], 309 nM.
For “GCGCUUAUACAGAAGGCCAUAUACAUGAGGAUCACCCAUGUUAUUUGGUGGAGGAUAUGUUUUUUAUUACAGGUAGUUGAGCGC”, the “apparent Kd” value runs as follows: under setting [3], 7.42 nM; under setting [4], 5.91 nM.
As for “UCCUGGCGAGGAUAUACAAUGUUUUUCACGUUUUGUUUCGAACAUGAGGAUCACCCAUGUAGAAGGUGCUACUG”, the “apparent Kd” value turned out to be 53.2 nM under setting [1] and 44.7 nM under setting [2].
As for “AUUUAAAUGUCAGGAUAUGUUAGUUUAUACUUAGUAGAAGGGAUAAUUAUACUCAAGUACAUGAGGAUCACCCAUGUUAAAUCA”, the “apparent Kd” value runs as follows: under setting [3], 21 nM; under setting [4], 18.5 nM.
“UGUGCUAUGUAGAAGGCAGAUCUGAUUCAGAUCUGAGGAUAUACAUGAGGAUCACCCAUGUUAUGCACCAGCACGAGAGUGCAG”: the “apparent Kd” value under setting [1] came to 9.17 nM and the “apparent Kd” value under setting [2] stood at 24 nM.
On to “UUCAGCUCGUGAGGAUAUACAUGUGCUGGAAACAGCACUAUUGUGUUCACAUGAGGAUCACCCAUGUAGAAGGCACGAGCUGAG”, for which the “apparent Kd” value under setting [1] came out at 18.6 nM and the “apparent Kd” value under setting [2] is 82.1 nM.
With “UUGACGGCAGGAUAUACAUGAGGAUCACCCAUGUAAAUUUUUCGUUUAACUUGAAUGUGUAGAAGGGCCAAAUU”, the “apparent Kd” value is, setting by setting: under setting [1], 19 nM; under setting [2], 20 nM.
The matching figures for “AUGCUAGUGUGAGGAUAUUAACAUGAGGAUCACCCAUGUUGGAAGAUCAUGACGAUCACGCAUGAUAAGAAGGUACAUUAGCAU”: 40.8 nM and 94.9 nM.
The like results for “AGAAACUACGAGAAGGACAUGAGAACCUUCAAUUACAUGAGGAUCACCCAUGUAGGAUAUCGUAGUUUCAGGAUCGUGAGAUCA” were, in that order, 12.7 nM and 86 nM.

The values above are taken from the EternaBench riboswitch data.
